Measured values from ChEMBL document CHEMBL5376013, “Design, synthesis and biological evaluation of novel morpholinopyrimidine-5-carbonitrile derivatives as dual PI3K/mTOR inhibitors” (RSC Med Chem, 2024).

How the values were obtained:
Format in all cases: functional
Conditions in all cases: read-out: GI
K562 = experiment: Antitumor activity against human K562 cells assessed as growth inhibition at 10 uM relative to control
Summary of the method: (§1)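 After drug addition, plates were incubated 48 h at 37 °C under 5% CO2. Adherent cells were fixed with cold TCA (10% final, 60 min, 4 °C) and suspension cells with 16% final TCA. Staining used 0.4% SRB in 1% acetic acid, solubilized in 10 mM trizma, read at A515. Percent growth was calculated from time-zero, control and treated absorbances.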

NCI-H226 = experiment: Antitumor activity against human NCI-H226 cells assessed as growth inhibition at 10 uM relative to control; summary of the method: as §1
SF-539 = experiment: Antitumor activity against human SF-539 cells assessed as growth inhibition at 10 uM relative to control; summary of the method: as §1
SF-268 = experiment: Antitumor activity against human SF-268 cells assessed as growth inhibition at 10 uM relative to control; summary of the method: as §1
UO-31 = experiment: Antitumor activity against human UO-31 cells assessed as growth inhibition at 10 uM relative to control
Summary of the method: (§2)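 Drug exposure 48 h at 37 °C, 5% CO2. Adherent cells fixed with cold TCA (10% final), suspension cells with TCA (16% final). Stained with 0.4% SRB in 1% acetic acid, dissolved in 10 mM Tris, A515. Growth relative to time-zero and untreated control.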

NCI-H522 = experiment: Antitumor activity against human NCI-H522 cells assessed as growth inhibition at 10 uM relative to control; summary of the method: as §1
BT-549 = experiment: Antitumor activity against human BT-549 cells assessed as growth inhibition at 10 uM relative to control; summary of the method: as §1
Hs-578T = experiment: Antitumor activity against human Hs-578T cells assessed as growth inhibition at 10 uM relative to control; summary of the method: as §1
RXF 393 = experiment: Antitumor activity against human RXF 393 cells assessed as growth inhibition at 10 uM relative to control; summary of the method: as §1
HCT-116 = experiment: Antitumor activity against human HCT-116 cells assessed as growth inhibition at 10 uM relative to control; summary of the method: as §1
HL-60 = experiment: Antitumor activity against human HL-60 cells assessed as growth inhibition at 10 uM relative to control; summary of the method: as §1
DU-145 = experiment: Antitumor activity against human DU-145 cells assessed as growth inhibition at 10 uM relative to control; summary of the method: as §1
PC-3 = experiment: Antitumor activity against human PC-3 cells assessed as growth inhibition at 10 uM relative to control; summary of the method: as §1
EKVX = experiment: Antitumor activity against human EKVX cells assessed as growth inhibition at 10 uM relative to control; summary of the method: as §1
A498 = experiment: Antitumor activity against human A498 cells assessed as growth inhibition at 10 uM relative to control; summary of the method: as §1
OVCAR-3 = experiment: Antitumor activity against human OVCAR-3 cells assessed as growth inhibition at 10 uM relative to control; summary of the method: as §1
M14 = experiment: Antitumor activity against human M14 cells assessed as growth inhibition at 10 uM relative to control; summary of the method: as §1
CCRF-CEM = experiment: Antitumor activity against human CCRF-CEM cells assessed as growth inhibition at 10 uM relative to control; summary of the method: as §1
SF-295 = experiment: Antitumor activity against human SF-295 cells assessed as growth inhibition at 10 uM relative to control; summary of the method: as §1
SNB-19 = experiment: Antitumor activity against human SNB-19 cells assessed as growth inhibition at 10 uM relative to control; summary of the method: as §2
786-0 = experiment: Antitumor activity against human 786-0 cells assessed as growth inhibition at 10 uM relative to control; summary of the method: as §1
MOLT-4 = experiment: Antitumor activity against human MOLT-4 cells assessed as growth inhibition at 10 uM relative to control; summary of the method: as §1
SNB-75 = experiment: Antitumor activity against human SNB-75 cells assessed as growth inhibition at 10 uM relative to control; summary of the method: as §2
U-251 = experiment: Antitumor activity against human U-251 cells assessed as growth inhibition at 10 uM relative to control; summary of the method: as §2
MDA-MB-231 = experiment: Antitumor activity against human MDA-MB-231 cells assessed as growth inhibition at 10 uM relative to control; summary of the method: as §1
OVCAR-8 = experiment: Antitumor activity against human OVCAR-8 cells assessed as growth inhibition at 10 uM relative to control; summary of the method: as §1
MDA-MB-468 = experiment: Antitumor activity against human MDA-MB-468 cells assessed as growth inhibition at 10 uM relative to control; summary of the method: as §1
MDA-MB-435 = experiment: Antitumor activity against human MDA-MB-435 cells assessed as growth inhibition at 10 uM relative to control; summary of the method: as §1
SK-MEL-5 = experiment: Antitumor activity against human SK-MEL-5 cells assessed as growth inhibition at 10 uM relative to control; summary of the method: as §2
SW-620 = experiment: Antitumor activity against human SW-620 cells assessed as growth inhibition at 10 uM relative to control; summary of the method: as §2
SK-MEL-28 = experiment: Antitumor activity against human SK-MEL-28 cells assessed as growth inhibition at 10 uM relative to control; summary of the method: as §2
NCI-H23 = experiment: Antitumor activity against human NCI-H23 cells assessed as growth inhibition at 10 uM relative to control; summary of the method: as §1
NCI/ADR-RES = experiment: Antitumor activity against human NCI-ADR-RES cells assessed as growth inhibition at 10 uM relative to control; summary of the method: as §1
NCI-H322M = experiment: Antitumor activity against human NCI-H322M cells assessed as growth inhibition at 10 uM relative to control; summary of the method: as §1
COLO 205 = experiment: Antitumor activity against human COLO 205 cells assessed as growth inhibition at 10 uM relative to control; summary of the method: as §1
KM12 = experiment: Antitumor activity against human KM12 cells assessed as growth inhibition at 10 uM relative to control; summary of the method: as §1
SR = experiment: Antitumor activity against human SR cells assessed as growth inhibition at 10 uM relative to control; summary of the method: as §2
HCC 2998 = experiment: Antitumor activity against human HCC 2998 cells assessed as growth inhibition at 10 uM relative to control; summary of the method: as §1
Malme-3M = experiment: Antitumor activity against human Malme-3M cells assessed as growth inhibition at 10 uM relative to control; summary of the method: as §1
LOX IMVI = experiment: Antitumor activity against human LOX IMVI cells assessed as growth inhibition at 10 uM relative to control; summary of the method: as §1
ACHN = experiment: Antitumor activity against human ACHN cells assessed as growth inhibition at 10 uM relative to control; summary of the method: as §1
HOP-92 = experiment: Antitumor activity against human HOP-92 cells assessed as growth inhibition at 10 uM relative to control; summary of the method: as §1
T47D = experiment: Antitumor activity against human T47D cells assessed as growth inhibition at 10 uM relative to control; summary of the method: as §2
RPMI-8226 = experiment: Antitumor activity against human RPMI-8226 cells assessed as growth inhibition at 10 uM relative to control; summary of the method: as §1
IGROV-1 = experiment: Antitumor activity against human IGROV-1 cells assessed as growth inhibition at 10 uM relative to control; summary of the method: as §1
HOP-62 = experiment: Antitumor activity against human HOP-62 cells assessed as growth inhibition at 10 uM relative to control; summary of the method: as §1

`N#Cc1c(-c2ccc(Cl)cc2)nc(NN)nc1N1CCOCC1` was tested, and the inhibition of growth at 10 µM (K562) was less than 1%, the inhibition of growth at 10 µM (NCI-H226) was 14.1% and the inhibition of growth at 10 µM (SF-539) was 12.3%. The inhibition of growth at 10 µM (SF-268) was less than 1%, the inhibition of growth at 10 µM (UO-31) was 34.1% and the inhibition of growth at 10 µM (NCI-H522) was less than 1%. It also gave an inhibition of growth at 10 µM (BT-549) of less than 1%, an inhibition of growth at 10 µM (Hs-578T) of less than 1% and an inhibition of growth at 10 µM (RXF 393) of less than 1%. It also gave an inhibition of growth at 10 µM (HCT-116) of less than 1%, an inhibition of growth at 10 µM (HL-60) of less than 1% and an inhibition of growth at 10 µM (DU-145) of less than 1%. For the same molecule, the inhibition of growth at 10 µM (PC-3) was less than 1%, the inhibition of growth at 10 µM (EKVX) was 14.3% and the inhibition of growth at 10 µM (A498) was 27.8%. For the same molecule, the inhibition of growth at 10 µM (OVCAR-3) was less than 1%, the inhibition of growth at 10 µM (M14) was less than 1% and the inhibition of growth at 10 µM (CCRF-CEM) was less than 1%. For the same molecule, the inhibition of growth at 10 µM (SF-295) was less than 1%, the inhibition of growth at 10 µM (SNB-19) was less than 1% and the inhibition of growth at 10 µM (786-0) was less than 1%. The inhibition of growth at 10 µM (MOLT-4) was less than 1%, the inhibition of growth at 10 µM (SNB-75) was 26.9% and the inhibition of growth at 10 µM (U-251) was less than 1%. It also gave an inhibition of growth at 10 µM (MDA-MB-231) of 14.5%, an inhibition of growth at 10 µM (OVCAR-8) of less than 1% and an inhibition of growth at 10 µM (MDA-MB-468) of less than 1%. For the same molecule, the inhibition of growth at 10 µM (MDA-MB-435) was less than 1%, the inhibition of growth at 10 µM (SK-MEL-5) was less than 1% and the inhibition of growth at 10 µM (SW-620) was less than 1%. For the same molecule, the inhibition of growth at 10 µM (SK-MEL-28) was less than 1%, the inhibition of growth at 10 µM (NCI-H23) was 11.7% and the inhibition of growth at 10 µM (NCI/ADR-RES) was less than 1%. It also gave an inhibition of growth at 10 µM (NCI-H322M) of less than 1%, an inhibition of growth at 10 µM (COLO 205) of less than 1% and an inhibition of growth at 10 µM (KM12) of less than 1%. For the same molecule, the inhibition of growth at 10 µM (SR) was 26.9%, the inhibition of growth at 10 µM (HCC 2998) was less than 1% and the inhibition of growth at 10 µM (Malme-3M) was less than 1%. The inhibition of growth at 10 µM (LOX IMVI) was less than 1%, the inhibition of growth at 10 µM (ACHN) was less than 1% and the inhibition of growth at 10 µM (HOP-92) was 10.6%. The inhibition of growth at 10 µM (T47D) was 17.4%, the inhibition of growth at 10 µM (RPMI-8226) was less than 1% and the inhibition of growth at 10 µM (IGROV-1) was 15.9%. For the same molecule, the inhibition of growth at 10 µM (HOP-62) was 14.4%.
